Variants at the floor of the assay were thinned out.
B1: tRNA (parent)
chain: GUUCCGUUGGCGUAAUGGUAACGCGUCUCCCUCCUAAGGAGAAGACUGCGGGUUCGAGUCCCGUACGGAACG

Variants of: B1
Test: yeast fitness relative to wild type (ratio to wild type); higher = fitter; tRNA-Arg(CCU), competitive growth, 37 C, YPD
Procedure, shortened: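 The tRNA-Arg(CCU) gene variants were made by chemical synthesis with a 3% per-site mutation rate at 69 sites and inserted at the native genomic locus of Saccharomyces cerevisiae. After pooling, the strains were competed in YPD at 37°C for 24 hours in six parallel replicates. Gene amplicons from the start population and each end population were read by 100-nucleotide paired-end sequencing, and Darwinian fitness relative to wild type was taken from genotype frequency changes. Genotypes needed ≥ 100 starting reads, and estimates < 0.5 were set to 0.5.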

| Variant | yeast fitness |
| --- | --- |
| C4G C31G A40G C62A | ≤ 0.5 |
| C4G C33G A36C C66U | ≤ 0.5 |
| C4G C33G A42U U47G U54A C61A | ≤ 0.5 |
| C4G C33G G67A | ≤ 0.5 |
| C4G C33G U35C U59A A69U | ≤ 0.5 |
| C4G C33U A43C | ≤ 0.5 |
| C4G C33U A45U C60G | ≤ 0.5 |
| C4G C34A | 0.762 |
| C4G C34A C66U | ≤ 0.5 |
| C4G C34A U54C | 0.54 |
| C4G C34G A37U A42U C61U | ≤ 0.5 |
| C4G C34G A40G | 0.57 |
| C4G C34G A42U C61U | 0.646 |
| C4G C34G A42U C61U C66U | ≤ 0.5 |
| C4G C34G A43G A57C | ≤ 0.5 |
| C4G C34G A65G | ≤ 0.5 |
| C4G C34G U47A C49A A65G | 0.519 |
| C4G C34U C49A | 0.61 |
| C4G C34U C49A G68C | ≤ 0.5 |
| C4G C34U C55A G68C | ≤ 0.5 |
| C4G C34U G67A A69U | ≤ 0.5 |

| Variant | yeast fitness |
| --- | --- |
| C4G C46G | 0.854 |
| C4G C46G A69U | 0.721 |
| C4G C46U G48A | 1.04 |
| C4G C46U G67C | 0.597 |
| C4G C49A G56C C61U | 0.609 |
| C4G C49G G67A | ≤ 0.5 |
| C4G C49G U64G A65G A70U | ≤ 0.5 |
| C4G C49U G52A | 0.55 |
| C4G C49U G52A C60G | ≤ 0.5 |
| C4G C49U U54G | ≤ 0.5 |
| C4G C55A A57U | ≤ 0.5 |
| C4G C55A C60A | ≤ 0.5 |
| C4G C55G G63A | 0.558 |
| C4G C55U | 0.748 |
| C4G C55U G63A G68C | ≤ 0.5 |
| C4G C55U G68C | 0.56 |
| C4G C60A | 0.642 |
| C4G C60G C61U | ≤ 0.5 |
| C4G C60G G68C | 0.622 |
| C4G C60U G63C G68A | ≤ 0.5 |
| C4G C61G | 0.659 |

| Variant | yeast fitness |
| --- | --- |
| C4G C61G G63C A70G | 0.516 |
| C4G C61U | 0.935 |
| C4G C62A | 0.67 |
| C4G C62A C66U | 0.704 |
| C4G C66G | 0.671 |
| C4G C66U | 0.836 |
| C4G G6A A21C | 0.701 |
| C4G G6A A21C U53A U54A | ≤ 0.5 |
| C4G G6A A69U | 0.667 |
| C4G G6A C11U C29A G63A A70G | ≤ 0.5 |
| C4G G6A C24U A40U A65C A69U | 0.815 |
| C4G G6A C46U A69C | 0.536 |
| C4G G6A G10C U19A C24G A43G C61G A65U | 0.576 |
| C4G G6A G10C U19A C24G A43G C61G A70U | ≤ 0.5 |
| C4G G6A G23A A43G | ≤ 0.5 |
| C4G G6A G23A A43G A69U A70G | ≤ 0.5 |
| C4G G6A G23A A43G C55U | ≤ 0.5 |
| C4G G6C | 0.657 |
| C4G G6C A21C C31U U35A U47G | 0.569 |
| C4G G6C A36C C62G C66A | ≤ 0.5 |
| C4G G6C A40U A45G C55A | ≤ 0.5 |

| Variant | yeast fitness |
| --- | --- |
| C4G G6C C29G G63C | ≤ 0.5 |
| C4G G6C C30A | ≤ 0.5 |
| C4G G6C U8G G17A G23A A45G A70C | ≤ 0.5 |
| C4G G6C U8G G17A G23A C46G C60A | 0.567 |
| C4G G9A A14G G25C A57C U64A | ≤ 0.5 |
| C4G G9A A21C C22A | ≤ 0.5 |
| C4G G9A A21C C22A C66U | 0.559 |
| C4G G9A G10C C29A A37G G50U U59G | ≤ 0.5 |
| C4G G9A G10C C29A G50U U59G | 0.599 |
| C4G G9A G10C C29A G50U U59G A69U | ≤ 0.5 |
| C4G G9A G10C C29A U53C C62U | ≤ 0.5 |
| C4G G9A G18C C31U C55A A65C | ≤ 0.5 |
| C4G G9A G18C C31U U47G | ≤ 0.5 |
| C4G G9A G39A A65U A69U | ≤ 0.5 |
| C4G G9A G50C G67A | ≤ 0.5 |
| C4G G9A U28C G39A | ≤ 0.5 |
| C4G G9C A42U C55G | ≤ 0.5 |
| C4G G9C C22A | ≤ 0.5 |
| C4G G9C C22A A69U | 0.525 |
| C4G G9C C22A A70C | ≤ 0.5 |

Source: the RNAGym collection of RNA variant scans (doi:10.1126/science.aae0568)
